In brackets after ≈: the same amount, converted by molar mass.

For orientation: HC50 means the concentration giving 50% haemolysis. Broadly, the MIC is the lowest concentration found to suppress growth. A lower MIC goes with greater potency.

Data set [1] can be described thus: Hemolytic activity in human erythrocytes after 1 hr by spectrophotometry. Type of data set: ADME, cell-based, Erythrocyte. Summed up:
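Fresh heparinised human erythrocytes suspended to 5 vol % in PBS pH 7.4, mixed with serially diluted compound, 1 h at 37 °C; no-compound and 1 vol % Triton X-100 controls. Supernatant A540 after centrifugation gave % hemolysis; triplicates averaged, sigmoidal fit gave HC50.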

For data set [2], the system named is Enterococcus faecium. Put plainly: Antimicrobial activity against Enterococcus faecium ATCC 19634 after 24 hrs by broth microdilution method. Format: functional. In general terms: In broth dilution the organism is exposed to a series of concentrations in liquid medium.
The next data set deals with Klebsiella pneumoniae. As to the kind of experiment: Antimicrobial activity against beta-lactam-resistant Klebsiella pneumoniae ATCC 700603 after 24 hrs by broth microdilution method. Format: functional. Summed up: (§1)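 Broth microdilution per CLSI, 24 h at 37 °C. Inoculum is a 6 h 37 °C culture diluted to ~10^5 CFU/mL (yeast–dextrose broth for MRSA and K. pneumoniae). 50 μL of 2-fold dilutions in water plus 150 μL bacteria. Read by OD600, triplicates, run at least twice. MIC is taken from a sigmoidal fit as the point where OD equals the bacteria-free control.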

In data set [3] the test system is Staphylococcus aureus. As to the kind of experiment: Antimicrobial activity against Staphylococcus aureus MTCC 737 after 24 hrs by broth microdilution method. Format: functional. In a few lines: (§2)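 Broth microdilution per CLSI: 6 h cultures (37 °C) diluted to ~10^5 CFU/mL; 2-fold serial dilutions in sterile water added to bacteria; 24 h at 37 °C; OD600 read. Triplicates, experiment done at least twice; mean OD vs concentration fitted sigmoidally, MIC taken where OD matched the no-bacteria control. E. coli grown in LB broth, S. aureus in yeast–dextrose broth.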

The subject of the next data set is Escherichia coli. As to the kind of experiment: Antimicrobial activity against Escherichia coli MTCC 443 after 24 hrs by broth microdilution method. Type of data set: functional. Summed up: as §2
Data set [4] deals with Enterococcus faecium. Put plainly: Antimicrobial activity against vancomycin-resistant Enterococcus faecium ATCC 51559 after 24 hrs by broth microdilution method. Format: functional. Summed up: as §1
Data set [5] concerns Staphylococcus aureus. Put plainly: Antimicrobial activity against methicillin-resistant Staphylococcus aureus ATCC 33591 after 24 hrs by broth microdilution method. Format: functional. Summed up: as §1

`CCCCCCCCCCCCCCCCCC(=O)N(CCCN)CCCN.O=C(O)C(F)(F)F.O=C(O)C(F)(F)F` yielded an HC50 at 1 h in data set [1] of 42 µg/mL. For the same compound, the MIC in the data set on Enterococcus faecium [2] (ATCC 19634, 24 h) turned out to be 21 µg/mL; with Klebsiella pneumoniae (ATCC 700603, 24 h), 106 µg/mL; in the data set on Staphylococcus aureus [3] (MTCC 737, 24 h), 21 µg/mL; against Escherichia coli (MTCC 443, 24 h), 26 µg/mL; in the data set on Enterococcus faecium [4] (ATCC 51559, 24 h), 11 µg/mL; in the data set with Staphylococcus aureus [5] (ATCC 33591, 24 h), 19 µg/mL.

Regarding `CCCCCCCCCCCCCCCC(=O)N(CCCNC(=O)[C@@H](N)Cc1ccccc1)CCCNC(=O)[C@@H](N)Cc1ccccc1.O=C(O)C(F)(F)F.O=C(O)C(F)(F)F`, the HC50 at 1 h in data set [1] is 74 µg/mL. For the same compound, the MIC with Enterococcus faecium [2] (ATCC 19634, 24 h) stood at 7.6 µg/mL; in the data set with Klebsiella pneumoniae (ATCC 700603, 24 h) it was 62 µg/mL; in the data set on Staphylococcus aureus [3] (MTCC 737, 24 h), 9 µg/mL; against Escherichia coli (MTCC 443, 24 h), 227 µg/mL; in the data set on Enterococcus faecium [4] (ATCC 51559, 24 h), 2.7 µg/mL; in the data set on Staphylococcus aureus [5] (ATCC 33591, 24 h), 4.6 µg/mL.

For COLISTIN, the MIC is above 250 µg/mL against Enterococcus faecium [2]; 1.5 µg/mL against Klebsiella pneumoniae; 25 µg/mL in the data set with Staphylococcus aureus [3]; 0.5 µg/mL against Escherichia coli; above 250 µg/mL in the data set on Enterococcus faecium [4]; 68 µg/mL against Staphylococcus aureus [5].

As to `CN[C@H](CC(C)C)C(=O)N[C@H]1C(=O)N[C@@H](CC(N)=O)C(=O)N[C@H]2C(=O)N[C@H]3C(=O)N[C@H](C(=O)N[C@H](C(=O)O)c4cc(O)cc(O)c4-c4cc3ccc4O)[C@H](O)c3ccc(c(Cl)c3)Oc3cc2cc(c3O[C@@H]2O[C@H](CO)[C@@H](O)[C@H](O)[C@H]2O[C@H]2C[C@](C)(N)[C@H](O)[C@H](C)O2)Oc2ccc(cc2Cl)[C@H]1O` [VANCOMYCIN], the MIC against Enterococcus faecium [2] (ATCC 19634, 24 h) was 0.8 µg/mL (≈ 0.552 µM); against Staphylococcus aureus [3] (MTCC 737, 24 h), 0.8 µg/mL (≈ 0.552 µM); against Enterococcus faecium [4] (ATCC 51559, 24 h) it was above 1000 µg/mL; against Staphylococcus aureus [5] (ATCC 33591, 24 h), 0.8 µg/mL (≈ 0.552 µM).

Consider `N[C@@H](Cc1ccccc1)C(=O)NCCCNCCCNC(=O)[C@@H](N)Cc1ccccc1.O=C(O)C(F)(F)F.O=C(O)C(F)(F)F.O=C(O)C(F)(F)F`, for which the MIC was above 250 µg/mL in the data set with Enterococcus faecium [2] (ATCC 19634, 24 h); above 250 µg/mL against Klebsiella pneumoniae (ATCC 700603, 24 h); above 250 µg/mL in the data set with Staphylococcus aureus [3] (MTCC 737, 24 h); above 250 µg/mL in the data set on Escherichia coli (MTCC 443, 24 h); above 250 µg/mL against Enterococcus faecium [4] (ATCC 51559, 24 h).

In data set [1], `CCCCCCCCCCCC(=O)N(CCCN)CCCN.O=C(O)C(F)(F)F.O=C(O)C(F)(F)F` had an HC50 at 1 h of 107 µg/mL. In addition, the MIC was 62 µg/mL with Enterococcus faecium [2] (ATCC 19634, 24 h); 163 µg/mL against Klebsiella pneumoniae (ATCC 700603, 24 h); 45 µg/mL against Staphylococcus aureus [3] (MTCC 737, 24 h); 108 µg/mL in the data set with Escherichia coli (MTCC 443, 24 h); 57 µg/mL in the data set with Enterococcus faecium [4] (ATCC 51559, 24 h); 53 µg/mL against Staphylococcus aureus [5] (ATCC 33591, 24 h).

As to `CCCCCCCCCC(=O)N(CCCN)CCCN.O=C(O)C(F)(F)F.O=C(O)C(F)(F)F`, the HC50 at 1 h in data set [1] was above 500 µg/mL. In addition, the MIC in the data set with Enterococcus faecium [2] (ATCC 19634, 24 h) was above 250 µg/mL; in the data set with Klebsiella pneumoniae (ATCC 700603, 24 h) it was above 250 µg/mL; in the data set on Staphylococcus aureus [3] (MTCC 737, 24 h), 240 µg/mL; in the data set on Escherichia coli (MTCC 443, 24 h), 231 µg/mL; against Enterococcus faecium [4] (ATCC 51559, 24 h), 250 µg/mL; in the data set with Staphylococcus aureus [5] (ATCC 33591, 24 h), 137 µg/mL.

`CCCCCCCCCCCCCC(=O)N(CCCNC(=O)[C@@H](N)Cc1ccccc1)CCCNC(=O)[C@@H](N)Cc1ccccc1.O=C(O)C(F)(F)F.O=C(O)C(F)(F)F` showed an HC50 at 1 h in data set [1] of 124 µg/mL. Besides, the MIC in the data set with Enterococcus faecium [2] (ATCC 19634, 24 h) worked out at 4.5 µg/mL; in the data set on Klebsiella pneumoniae (ATCC 700603, 24 h) it was 16 µg/mL; with Staphylococcus aureus [3] (MTCC 737, 24 h), 6 µg/mL; with Escherichia coli (MTCC 443, 24 h), 14 µg/mL; against Enterococcus faecium [4] (ATCC 51559, 24 h), 2.4 µg/mL; in the data set with Staphylococcus aureus [5] (ATCC 33591, 24 h) it was 4.1 µg/mL.

With `N[C@@H](Cc1ccccc1)C(=O)NCCCN(CCCNC(=O)[C@@H](N)Cc1ccccc1)C(=O)Cc1cccc2ccccc12.O=C(O)C(F)(F)F.O=C(O)C(F)(F)F`, the MIC was above 250 µg/mL in the data set with Enterococcus faecium [2] (ATCC 19634, 24 h); above 250 µg/mL against Klebsiella pneumoniae (ATCC 700603, 24 h); above 250 µg/mL in the data set with Staphylococcus aureus [3] (MTCC 737, 24 h); above 250 µg/mL against Escherichia coli (MTCC 443, 24 h); above 250 µg/mL against Enterococcus faecium [4] (ATCC 51559, 24 h).

On to `N[C@@H](Cc1ccccc1)C(=O)NCCCN(CCCNC(=O)[C@@H](N)Cc1ccccc1)C(=O)[C@@H](N)Cc1ccccc1.O=C(O)C(F)(F)F.O=C(O)C(F)(F)F.O=C(O)C(F)(F)F`, for which the MIC against Enterococcus faecium [2] (ATCC 19634, 24 h) was above 250 µg/mL; in the data set on Klebsiella pneumoniae (ATCC 700603, 24 h) it was above 250 µg/mL; with Staphylococcus aureus [3] (MTCC 737, 24 h), above 250 µg/mL; in the data set on Escherichia coli (MTCC 443, 24 h) it was above 250 µg/mL; with Enterococcus faecium [4] (ATCC 51559, 24 h) it was above 250 µg/mL.

The values are drawn from ChEMBL document CHEMBL3352498, “Membrane active phenylalanine conjugated lipophilic norspermidine derivatives with selective antibacterial activity” (J Med Chem, 2014).
